Autophagy HCS = autophagy modulation, high-content screen. MEF GFP-LC3 puncta imaging; test concentration mostly 10 µM. calls only at 10 µM (by protocol). 190,000 compounds, 0.98% hits. AID 463193;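 active = percentage of spot-positive cells more than 3 SD above its plate mean, without a fluorescence outlier flag or 80% toxicity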;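 note: spot-positive cell cutoff set from DMSO-treated cells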
Dynein transport = dynein cargo transport inhibition | 3617.4 mouse cells, GR-EGFP nuclear translocation imaging; test concentration mostly 20 µM; stimulated with dexamethasone, 1 µM; active compounds read low | z-score, hits read low | 220,000 compounds, 0.47% hits | AID 1381;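 active = plate z-score of nuclear minus cytoplasmic receptor signal below a set negative limit, without overly bright fluorescence or cell loss, cut at about -3.5 in these data, passing the limit was not always enough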;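 note: z-score of nuclear minus cytoplasmic ring GR-EGFP intensity difference per well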
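Also added: dexamethasone, 1.0 µM final. Medium: tet-free, stripped-serum medium. Detection: fixed, Hoechst-stained cells imaged at 10x for EGFP. Read-out: nuclear-to-cytoplasmic GR-EGFP distribution per well. Times: induction 48 h, compound 1 h, agonist 30 min.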
CHOP inh = blocks CHOP induction under ER stress; CHO-K1 CHOP-promoter luciferase, tunicamycin-induced, 15-18 h; inhibition, % at 10 µM; 220,000 compounds, 3.8% hits; AID 2732;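 active = compounds that reduced the stress-induced luciferase reporter signal by more than about 70% of percent inhibition, limit read from the data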;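 note: 0% = tunicamycin plus vehicle and 100% = wells without tunicamycin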
MT stabilize HCS = stabilizes microtubules in HeLa cells | AID 2205 | 200,000 compounds, 0.83% hits | HeLa tubulin immunostaining HCS, 24 h; share of cells brighter than vehicle mean+2SD | % tubulin-high responders, % at 10 µM;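 active = plate Z-score above 3 for both tubulin-high and condensed-nucleus cell shares, with cell loss under 80%, at 10 µM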;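 note: anti alpha tubulin signal scored within the nucleus-defined area of each cell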
bCat nuc transl = beta-catenin nuclear translocation modulation; HeLa beta-catenin nuclear translocation, immunofluorescence imaging; nuclear translocation activity, % at 5 µM; 190,000 compounds, 0.3% hits;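 active = nuclear translocation activity above 50% at 5 µM, with a well cell count of 50 or more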;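 note: per-cell ratio of nuclear to cytoplasmic median beta-catenin stain intensity; plate controls were DMSO negative control for no effect and GSK-3 inhibitor IX positive control for full effect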
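test system = HeLa cells, endogenous beta-catenin | dosing = single 5 µM dose plus 0.02–20 µM confirmation series | times = compound treatment 24 h, 37°C, 5% CO2 | technique = beta-catenin immunofluorescence imaging with DAPI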
L major viab = Leishmania major promastigote growth inhibition. Leishmania major promastigotes, resazurin fluorescence viability. inhibition, % at 10 µM. 200,000 compounds, 9% hits. AID 1063; in the data active = inhibition above about 50%;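 note: promastigotes grown with compound for 44 hours at 28 °C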
Numbers without * were called inactive. Rows were chosen to be rich in hits. Some 12% of all compounds tested hit in one or more screens of this group.

Cc1c(NC(=O)c2cc3c(s2)-c2ccccc2OC3)cccc1[N+](=O)[O-] was read as Autophagy HCS active, Dynein transport -0.786, CHOP inh 29.8, MT stabilize HCS 4.4, bCat nuc transl -0.9 and L major viab 7.2.
`C=CCOc1ccc(/C(O)=C2\C(=O)C(=O)N(CCN(C)C)C2c2cccs2)cc1` (centres undefined) gave Autophagy HCS active, Dynein transport 1.75, CHOP inh 0.0, MT stabilize HCS 2.3, bCat nuc transl -3.4 and L major viab -3.4.
CCOC(=O)c1cc2c(N)c(C(=O)c3ccc(Br)cc3)sc2[nH]c1=O was read as Autophagy HCS inactive, Dynein transport 0.276, CHOP inh 12.8, MT stabilize HCS 3.2, bCat nuc transl -0.4 and L major viab 0.8.
`CCCc1cc(=O)[nH]c(SCC(=O)c2ccc3c(c2)NC(=O)CO3)n1` gave Dynein transport 1.28, CHOP inh 11.9 and bCat nuc transl -1.4.
For O=C(c1cn(CC(=O)N2CCCC2)c2ccccc12)C1CCCCC1 the results were Autophagy HCS inactive, Dynein transport -0.375, CHOP inh 49.6, MT stabilize HCS 4.7, bCat nuc transl 0.2 and L major viab -8.8.
`Cn1cnc([N+](=O)[O-])c1NC(C)(C)C` gave Autophagy HCS inactive, Dynein transport 0.899, CHOP inh 26.9, MT stabilize HCS 2.4 and L major viab -3.4.
CCC(=O)N1CCC2(CC1)Oc1ccc(Cl)cc1C(=O)C21CC(c2ccc(Cl)cc2)=NO1 (centres undefined) was read as Dynein transport 0.834, CHOP inh -4.2 and bCat nuc transl 1.5.
CNC(=O)C1CC(=O)N(CCCc2ccccc2)C(=Nc2ccccc2)S1 (centres undefined) was read as Autophagy HCS inactive, Dynein transport -0.469, CHOP inh -12.3, MT stabilize HCS 1.1 and L major viab 55.3*.
O=C(CC1CCCCC1)OCn1nnc2ccccc2c1=O was read as Autophagy HCS inactive, Dynein transport 0.0339, CHOP inh 82.3*, MT stabilize HCS 0.9 and L major viab -1.6.
For COc1ccc(CN2CCN(c3ccccn3)CC2)cc1OCc1ccccc1 the results were Autophagy HCS inactive, Dynein transport -0.567, CHOP inh 12.9, MT stabilize HCS 4.3, bCat nuc transl -4.0 and L major viab 72.5*.
`Cc1ccc(C)c(Nc2nc(N)c3ccccc3n2)c1` gave Autophagy HCS inactive, Dynein transport -0.521, CHOP inh 6.4, MT stabilize HCS 3.3, bCat nuc transl -4.4 and L major viab 97.6*.
CO/N=C\CC(=O)Nc1ccc(Cl)c(Cl)c1 was read as Autophagy HCS inactive, Dynein transport -0.761, CHOP inh -2.9, MT stabilize HCS 25.6*, bCat nuc transl 49.2 and L major viab -1.1.
CCn1c(N2CCN(S(=O)(=O)CC)CC2)nc2ccccc21 was read as Autophagy HCS inactive, Dynein transport -0.658, CHOP inh 33.7, MT stabilize HCS 1.9, bCat nuc transl -0.7 and L major viab -10.0.
For N#Cc1ccc(C(=O)Nc2cccc(NC(=O)c3ccco3)c2)c(F)c1 the results were Autophagy HCS inactive, Dynein transport -0.15, CHOP inh 15.1, MT stabilize HCS 2.2, bCat nuc transl 0.9 and L major viab 6.2.
`Cc1ccc(C)c(Nc2ncnc(N)c2[N+](=O)[O-])c1` gave Autophagy HCS inactive, Dynein transport 0.24, CHOP inh 1.6, MT stabilize HCS 2.7, bCat nuc transl -0.4 and L major viab 61.0*.
C=CCSC1=C(C#N)C(c2ccccc2Cl)C(C(=O)c2cccs2)C(O)(C(F)(F)F)N1 (centres undefined) was read as Autophagy HCS inactive, Dynein transport -0.263, CHOP inh 20.3, MT stabilize HCS 4.5, bCat nuc transl 4.5 and L major viab 88.2*.
`Cc1n[nH]c(C)c1S(=O)(=O)N1CCN(C2CCCCC2)CC1` gave Autophagy HCS inactive, Dynein transport -0.472, CHOP inh 2.1, MT stabilize HCS 2.3, bCat nuc transl -1.7 and L major viab -6.4.
`COc1cc(/C=N/NC(=O)CN2CCCCC2)ccc1OCc1ccc(Br)cc1` gave Autophagy HCS inactive, Dynein transport 0.398, CHOP inh 16.9, MT stabilize HCS 3.2, bCat nuc transl 0.6 and L major viab 94.5*.
Screening O=C(c1cccc(S(=O)(=O)N2CCc3ccccc32)c1)N1CCN(c2ccccn2)CC1 returned Autophagy HCS inactive, Dynein transport -0.449, CHOP inh 19.6, MT stabilize HCS 6.9, bCat nuc transl 7.4 and L major viab 21.5.
O=C1OCC2=C1C(c1ccc(F)cc1)c1cc3c(cc1N2)OCO3 (centres undefined) was read as Autophagy HCS inactive, Dynein transport 0.431, CHOP inh -22.3, MT stabilize HCS 6.9, bCat nuc transl 74.3* and L major viab 4.4.
`Cc1ccc(-c2cn3cccnc3n2)cc1NC(=O)c1ccc(Br)o1` gave Autophagy HCS inactive, Dynein transport 0.428, CHOP inh 55.2, MT stabilize HCS 3.6, bCat nuc transl 1.0 and L major viab 39.4.
Screening CC1=CC(=O)N(c2cccc(C(F)(F)F)c2)C1c1ccc(Cl)cc1 (centres undefined) returned Autophagy HCS inactive, Dynein transport -0.268, CHOP inh 43.8, MT stabilize HCS 1.2 and L major viab 17.8.
`Cc1oc(/C=N/NS(=O)(=O)c2ccccc2)cc1Br` gave Autophagy HCS inactive, Dynein transport 0.692, CHOP inh 11.1, MT stabilize HCS 4.0, bCat nuc transl 2.9 and L major viab 62.5*.
Screening COc1ccc(CCNC(=O)c2ccccc2SC)cc1 returned Autophagy HCS inactive, Dynein transport 1.87, CHOP inh -3.5, MT stabilize HCS 4.2, bCat nuc transl 1.0 and L major viab 5.7.
`Cc1ccc(C)c(OCCn2cc(/C=C(\C#N)C(=O)NCc3cccs3)c3ccccc32)c1` gave Autophagy HCS inactive, Dynein transport -0.424, CHOP inh 48.1, MT stabilize HCS 3.4, bCat nuc transl 0.7 and L major viab -6.7.
Cc1cccc(CN2CCN(CCCc3ccccc3)CC2)c1 was read as Autophagy HCS inactive, Dynein transport -0.0196, CHOP inh 1.9, MT stabilize HCS 1.4, bCat nuc transl -1.7 and L major viab 96.2*.
CCN(CC)CCN(CC)Cc1ccccc1Br was read as Autophagy HCS inactive, Dynein transport 0.314, CHOP inh 4.5, MT stabilize HCS 3.8, bCat nuc transl 0.0 and L major viab 95.7*.

Screens: PubChem, several laboratories
